Data published in ChEMBL document CHEMBL1800034, “A synthetic 7,8-dihydroxyflavone derivative promotes neurogenesis and exhibits potent antidepressant effect” (J Med Chem, 2010).
Activity calls are given as the source filed them. The calls are words filed in the database; no cut-off is given here.

Key:
[1] = system: HEK293; experiment: Cytotoxicity against human HEK293 cells assessed as inhibition of cell proliferation at up to 50 uM by MTT assay; format: cell-based
[2] = molecular target: BDNF/NT-3 growth factors receptor (Rattus norvegicus) (UniProt Q63604); experiment: Agonist activity at TrkB in E17 rat primary rat cortical neurons assessed as AKT phosphorylation at Ser 473 at 100 nM after 15 mins by titration assay; format: functional
Summary of the method: (§1)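 Primary cortical neurons were incubated with graded concentrations, starting at 10 nM, for 15 min. Phospho-Akt Ser473 was measured by sandwich ELISA on 20 µg of lysate. Data come from 2 replicated experiment sets, given as mean ± SEM. Comparisons used one-way ANOVA against control and Student's t-test between compounds.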

[3] = system: Mus musculus; experiment: Toxicity in C57BL/6J mouse assessed as pathological changes in testis at 5 mg/kg, po for 3 weeks; format: organism-based; parameters: dose 5 mg/kg, route oral; conditions: in vivo, 504 h
Summary of the method: (§2)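 Mice were dosed orally at 5 mg/kg for 3 weeks, with saline-treated controls. Major organs were examined for pathological changes, and a complete blood count was done.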

[4] = system: Mus musculus; experiment: Agonist activity at TrkB in C57BL/6J mouse brain assessed as TrkB 706 phosphorylation at 1 mg/kg, po after 4 hrs by immunoblotting; format: functional, organism-based; parameters: dose 1 mg/kg
Summary of the method: (§3)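 C57BL/6J mice got a single oral dose of 1 mg/kg. Brains were collected at several time points, about 1 to 16 h after dosing. Lysates were immunoblotted for TrkB phosphorylation and for downstream Akt and MAPK phosphorylation.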

[5] = system: Mus musculus; experiment: Agonist activity at TrkB in C57BL/6J mouse brain lysate assessed as TrkB phosphorylation at Y817 at 5 mg/kg, po administered for 21 days by immunoblotting; format: functional, organism-based; parameters: dose 5 mg/kg
Summary of the method: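 Adult male C57BL/6J mice, 8 per group, dosed orally by gavage once daily for 21 days; saline was the vehicle. Brain lysates were immunoblotted with anti-p-TrkA 794 and anti-p-TrkB 817.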

[6] = molecular target: BDNF/NT-3 growth factors receptor (Rattus norvegicus) (UniProt Q63604); experiment: Agonist activity at TrkB in E17 rat primary rat cortical neurons assessed as AKT phosphorylation at Ser 473 at 10 to 50 nM after 15 mins by titration assay; format: functional; summary of the method: as §1
[7] = system: Mus musculus; experiment: Toxicity in C57BL/6J mouse assessed as pathological changes in hippocampus at 5 mg/kg, po for 3 weeks; format: organism-based; parameters: dose 5 mg/kg, route oral; conditions: in vivo, 504 h; summary of the method: as §2
[8] = system: Mus musculus; experiment: Toxicity in C57BL/6J mouse assessed as pathological changes in intestine at 5 mg/kg, po for 3 weeks; format: organism-based; parameters: dose 5 mg/kg, route oral; conditions: in vivo, 504 h; summary of the method: as §2
[9] = system: Mus musculus; experiment: Toxicity in C57BL/6J mouse assessed as pathological changes in brain cortex at 5 mg/kg, po for 3 weeks; format: organism-based; parameters: dose 5 mg/kg, route oral; conditions: in vivo, 504 h; summary of the method: as §2
[10] = molecular target: BDNF/NT-3 growth factors receptor (Rattus norvegicus) (UniProt Q63604); experiment: Agonist activity at TrkB in E16 rat embryonic cortical neurons assessed as inhibition of glutamate-induced caspase 3 activation at 10 nM after 30 mins followed by 16 hrs of 50 uM glutamate-challenge by ELISA; format: functional
Summary of the method: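 Cortical neurons from E16 rat embryos were pretreated with the indicated compound concentrations for 30 min. They were then challenged with 50 µM glutamate for 16 h. Active caspase-3 in the lysates was measured by ELISA.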

[11] = system: Mus musculus; experiment: Toxicity in C57BL/6J mouse assessed as affect on complete blood count analysis at 5 mg/kg, po for 3 weeks; format: organism-based; parameters: dose 5 mg/kg, route oral; conditions: in vivo, 504 h; summary of the method: as §2
[12] = molecular target: BDNF/NT-3 growth factors receptor (Rattus norvegicus) (UniProt Q63604); experiment: Agonist activity at TrkB in E17 rat primary cortical neurons at 500 nM after 10 mins by immunoblotting; format: functional, cell-based; conditions: Cerebral cortex neuron
Summary of the method: (§4)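 Rat primary cortical neurons were exposed to 500 nM compound for various times between 5 and 180 min. Lysates were immunoblotted for TrkB, Akt and MAPK phosphorylation.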

[13] = system: Mus musculus; experiment: Agonist activity at TrkB in C57BL/6J mouse brain assessed as AKT phosphorylation at Ser473 at 1 mg/kg, po after 1 to 16 hrs by immunoblotting; format: functional, organism-based; parameters: dose 1 mg/kg; summary of the method: as §3
[14] = system: Mus musculus; experiment: Toxicity in C57BL/6J mouse assessed as pathological changes in spleen at 5 mg/kg, po for 3 weeks; format: organism-based; parameters: dose 5 mg/kg, route oral; conditions: in vivo, 504 h; summary of the method: as §2
[15] = molecular target: BDNF/NT-3 growth factors receptor (Rattus norvegicus) (UniProt Q63604); experiment: Agonist activity at TrkB in E17 rat primary cortical neurons assessed as MAPK phosphorylation at 500 nM by ELISA; conditions: Cerebral cortex neuron
[16] = system: Mus musculus; experiment: Agonist activity at TrkB in C57BL/6J mouse brain assessed as TrkB 706 phosphorylation at 1 mg/kg, po at 1 hr by immunoblotting; format: functional, organism-based; parameters: dose 1 mg/kg; summary of the method: as §3
[17] = molecular target: BDNF/NT-3 growth factors receptor (Rattus norvegicus) (UniProt Q63604); experiment: Agonist activity at TrkB in E17 rat primary rat cortical neurons assessed as AKT phosphorylation at Ser 473 at 500 nM after 15 mins by ELISA; format: functional
[18] = system: Mus musculus; experiment: Agonist activity at TrkB in C57BL/6J mouse brain assessed as AKT phosphorylation at 1 mg/kg, po after 1 to 16 hrs by immunoblotting; format: functional, organism-based; parameters: dose 1 mg/kg; summary of the method: as §3
[19] = system: Mus musculus; experiment: Antidepressant activity in C57BL/6J mouse assessed as decrease in immobility at 5 mg/kg, po administered for 21 days measured last 4 mins of total 6 mins observation time by forced swim test; format: functional, organism-based; parameters: dose 5 mg/kg
Summary of the method: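 Male C57BL/6J mice, 2–3 months old, were gavaged with saline or compound at 5 mg/kg for 21 days. Mice were acclimated to the test room for 2 days. There was no pre-swim. Each mouse swam for 6 min in a 16 cm cylinder of water 14 cm deep at 24 °C. Immobility was scored blind over the last 4 min; mean ± SEM, ANOVA.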

[20] = molecular target: BDNF/NT-3 growth factors receptor (Rattus norvegicus) (UniProt Q63604); experiment: Agonist activity at TrkB in E17 rat primary cortical neurons assessed as AKT phosphorylation at S473 at 500 nM by ELISA; conditions: Cerebral cortex neuron
[21] = system: Mus musculus; experiment: Antidepressant activity in TrkB F616A knock in mouse assessed as reduction of immobility time at 5 mg/kg, po administered for 21 days by forced swim test assay in presence of TrkB F616A inhibitor 1NMPP1; format: functional, organism-based; parameters: dose 5 mg/kg
[22] = molecular target: BDNF/NT-3 growth factors receptor (Rattus norvegicus) (UniProt Q63604); experiment: Agonist activity at TrkB in E17 rat primary cortical neurons at 500 nM after 30 to 180 mins by immunoblotting; format: functional, cell-based; conditions: Cerebral cortex neuron; summary of the method: as §4
[23] = system: Mus musculus; experiment: Induction of neurogenesis in C57BL/6J mouse hippocampus dentate gyrus assessed as progenitor cell proliferation at 5 mg/kg, po administered for 21 days by DAPI and BrdU staining based fluorescence microscopy; format: functional, organism-based; parameters: dose 5 mg/kg
Summary of the method: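 Adult male C57BL/6J mice were gavaged at 5 mg/kg for 21 days and then given BrdU at 50 mg/kg i.p. Mice were perfused with 4% paraformaldehyde 2 h later. Paraffin sections had citrate antigen retrieval and 2 N HCl treatment, then were stained with anti-BrdU-FITC at 4 °C for 16 h and with DAPI. BrdU-positive cells in the dentate gyrus were counted by fluorescence microscopy.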

[24] = system: Mus musculus; experiment: Neuroprotective activity in TrkB F616A knock in mouse assessed as inhibition of kainic acid-induced caspase 3 activation in brain homogenates at 5 mg/kg, po administered 4 hrs prior to kainic acid challenge measured after 4 days by immunoblotting in presence of TrkB F616A inhibitor 1NMPP1; format: functional, organism-based; parameters: dose 5 mg/kg
Summary of the method: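 TrkB F616A knock-in mice, 2–3 months old, were given 1NMPP1 at 25 µM in drinking water one day beforehand. They were then gavaged with compound at 5 mg/kg, followed 4 h later by kainic acid at 20 mg/kg. Brains were taken 4 days later, homogenized and ultracentrifuged. 40 µg of supernatant was immunoblotted.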

Sequence of BDNF/NT-3 growth factors receptor (Rattus norvegicus) (Q63604 whole entry): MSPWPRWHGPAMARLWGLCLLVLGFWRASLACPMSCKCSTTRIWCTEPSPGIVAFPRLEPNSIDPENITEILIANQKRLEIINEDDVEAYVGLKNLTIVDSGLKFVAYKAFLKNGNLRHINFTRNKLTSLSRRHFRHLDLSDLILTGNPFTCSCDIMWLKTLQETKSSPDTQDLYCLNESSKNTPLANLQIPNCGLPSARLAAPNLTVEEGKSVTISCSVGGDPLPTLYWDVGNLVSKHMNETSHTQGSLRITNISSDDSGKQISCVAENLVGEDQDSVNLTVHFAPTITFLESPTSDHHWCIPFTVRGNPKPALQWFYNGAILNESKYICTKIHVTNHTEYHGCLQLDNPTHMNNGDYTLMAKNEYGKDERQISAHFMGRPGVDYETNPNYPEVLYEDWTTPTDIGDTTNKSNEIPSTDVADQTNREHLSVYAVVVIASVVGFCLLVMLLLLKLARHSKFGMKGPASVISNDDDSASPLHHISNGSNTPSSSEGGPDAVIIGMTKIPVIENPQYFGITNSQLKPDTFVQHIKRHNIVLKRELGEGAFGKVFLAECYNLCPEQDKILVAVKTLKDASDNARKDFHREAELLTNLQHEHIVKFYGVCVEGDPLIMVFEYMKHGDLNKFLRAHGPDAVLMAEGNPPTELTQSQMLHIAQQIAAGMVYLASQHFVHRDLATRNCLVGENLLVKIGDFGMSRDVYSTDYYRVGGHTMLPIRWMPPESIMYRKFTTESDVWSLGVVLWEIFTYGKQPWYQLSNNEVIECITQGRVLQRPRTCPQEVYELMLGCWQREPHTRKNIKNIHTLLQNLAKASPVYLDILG

With `CN(C)c1ccc(-c2cc(=O)c3ccc(O)c(O)c3o2)cc1` the Activity [1] was “Non-toxic”, the Activity [2] was “Active” and the Activity [3] was “Non-toxic”. The Activity [4] was “Active”, the Activity [5] was “Active” and the Activity [6] was “Active”. The Activity [7] was “Non-toxic”, the Activity [8] was “Non-toxic” and the Activity [9] was “Non-toxic”. The inhibition [10] was “Active”, the Activity [11] was “Non-toxic” and the Activity [12] was “Active”. For the same compound, the Activity [13] was “Active”, the Activity [14] was “Non-toxic” and the Activity [15] was “Active”. For the same compound, the Activity [16] was “Active”, the Activity [17] was “Active” and the Activity [18] was “Active”. For the same compound, the Activity [19] was “Active”, the Activity [20] was “Active” and the Activity [21] was “inactive”. For the same compound, the Activity [22] was “inactive”, the Activity [23] was “Active” and the inhibition [24] was “inactive”.
